Sampled rows, rich in hits. Any-hit rate of the full collection: about 4.7%.
AHR activator: activates the human aryl hydrocarbon receptor; activation, % at 5 µM; 320,000 tested, 2.5% active; P35869; AHR-responsive luciferase reporter cells, luminescence; AID 2796; in the data active = activation above about 47%;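 also: 0% = vehicle wells and 100% = reference agonist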
HTR2A ag: agonists of mouse serotonin 5-HT2A receptor (HTR2A); activation, % at 7.6 µM; CHO-K1 mHTR2A beta-arrestin complementation, luminescence; percent of 30 µM serotonin response; P35363; 360,000 tested, 0.66% active;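 active = activation above a run cutoff, the mean activation of all tested compounds plus 3 SD, cut at about 14% in these data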;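 also: 0% = plate median of compound wells and 100% = 30 µM serotonin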
Target sequence (P35363 whole entry, looked up): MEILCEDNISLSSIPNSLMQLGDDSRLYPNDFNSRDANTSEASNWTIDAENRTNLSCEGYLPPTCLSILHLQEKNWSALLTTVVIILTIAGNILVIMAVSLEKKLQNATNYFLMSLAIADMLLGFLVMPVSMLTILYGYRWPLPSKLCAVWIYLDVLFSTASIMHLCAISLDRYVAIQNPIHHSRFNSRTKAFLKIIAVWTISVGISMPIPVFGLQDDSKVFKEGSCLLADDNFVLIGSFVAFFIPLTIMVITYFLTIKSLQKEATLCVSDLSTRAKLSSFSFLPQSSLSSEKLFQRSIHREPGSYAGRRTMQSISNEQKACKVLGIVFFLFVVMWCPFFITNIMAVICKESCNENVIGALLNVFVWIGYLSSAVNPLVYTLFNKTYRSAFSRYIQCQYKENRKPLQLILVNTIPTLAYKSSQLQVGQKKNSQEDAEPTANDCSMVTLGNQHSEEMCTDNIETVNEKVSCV
MC4R ag barr: human MC4R agonism via beta-arrestin; P32245; U2OS MC4R beta-arrestin complementation, luminescence; percent of melanotan II response, DMSO zero; activation, % at 8.9 µM; 360,000 tested, 0.98% active;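 active = activation above a per-plate cutoff, the mean activation of sample wells on that plate plus 3 SD, cut at about 8% in these data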
FXN GAA850 act: activators of GAA850 frataxin (FXN) promoter. HEK293 lucGAA850 FXN promoter luciferase reporter, 24 h; percent of 10 µM SAHA response. activation, % at 6 µM. 360,000 tested, 0.56% active;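 active = activation above the average of all compounds screened plus 3 SD, cutoff fixed separately per campaign, cut at about 7.5% in these data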;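 also: 0% = DMSO wells and 100% = 10 µM SAHA wells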
MC4R antagonist: human MC4R antagonism in cAMP assay. P32245. 360,000 tested, 0.48% active. inhibition, % at 6.5 µM. MC4R-expressing cells, MTII-stimulated cAMP, LANCE TR-FRET;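 active = inhibition above its plate's cutoff, the mean of tested wells on that plate plus 3 SD, cut at about 29% in these data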;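 also: 0% = Melanotan II alone and 100% = Melanotan II plus saturating MCL0020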
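Material: human MC4R-expressing U2OS cells. Probe or stimulus: Melanotan II challenge. Dosing: 6.5 µM single dose. Times: 30-min compound, 1-h challenge, 1-h detection, room temperature. Technique: TR-FRET with Eu-cAMP and labeled anti-cAMP, 671 nm. Replication: singlicate.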
MC4R barr conf: human MC4R beta-arrestin agonism confirmation. shares compounds with MC4R ag barr. U2OS MC4R beta-arrestin recruitment, luminescence; scaled DMSO 0%, Melanotan II 100%. activation, % at 8.9 µM. 2,400 tested, 31% active. AID 602192;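 active = mean activation across replicates above the hit cutoff set in the earlier primary screen, cut at about 8% in these data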
MOR DOR agonist: counter-screen for MC4R agonists: agonists of mu-delta opioid heterodimer | U2OS PathHunter beta-arrestin, beta-gal luminescence; percent of deltorphin B response, DMSO zero | shares compounds with MC4R ag barr | activation, % at 9.2 µM | 2,400 tested, 5.8% active;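 active = mean activation across replicates exceeds the hit threshold derived in the earlier primary screen, cut at about 18% in these data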;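 also: 100% = deltorphin B at 0.9 µM final and 0% = DMSO alone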
* marks the source's active call; other numbers are inactive results; . = no result shown.

SMILES	AHR activator	HTR2A ag	MC4R ag barr	FXN GAA850 act	MC4R antagonist	MC4R barr conf	MOR DOR agonist
O=C(OCC(=O)N1CCN(C(=O)c2ccco2)CC1)c1cc(-c2ccc(Cl)c(Cl)c2Cl)nc2ccccc12	-1.9	1.8	11.1*	-0.5	-1.6	5.2	2.9
Cc1cc(C)cc(OCC(O)CN2CCC(CN3C(=O)c4cccc5cccc(c45)C3=O)CC2)c1 (stereo not drawn)	0.2	-6.6	30.5*	-0.8	8.7	33.4*	13.9
Cc1ccc(NC(=O)Cn2c([N+](=O)[O-])cnc2C)cc1Cl	1.6	-5.4	0.8	-1.6	18.9	.	.
CC(=NO)C1(C)CC=CCC1CO (stereo not drawn)	.	0.4	1.2	0.5	-2.8	.	.
COc1ccc(C)cc1NC(=O)CN1C(=O)c2ccccc2S1(=O)=O	1.7	-4.1	-2.1	2.0	-4.5	.	.
COCCCNC(=O)c1c(N)n(/N=C/c2cccnc2)c2nc3ccccc3nc12	6.2	2.0	10.1*	0.1	3.0	4.7	5.0
CC1(C)OC(=O)C2=C(C[C@@H](CCOCc3ccccc3)O[C@@H]2c2ccc(F)cc2)O1	.	-8.3	.	.	.	.	.
CC(=O)Oc1ccccc1Cn1c(C)c(C(=O)NCCC#N)sc1=O	.	2.3	-0.2	-0.7	-5.6	.	.
CCOC(=O)c1sc(N(Cc2ccccc2)C(=O)CCl)nc1C	2.6	5.3	15.7*	3.1	25.3	3.8	38.2*
CNc1nc(Nc2ccc(C(=O)OC)cc2)c2sccc2n1	.	2.2	-0.5	1.6	6.0	.	.
Cc1ccc(S(=O)(=O)N(C)C[C@H]2OCc3cn(nn3)CCCC(=O)N([C@H](C)CO)C[C@@H]2C)cc1	.	4.0	-0.5	-1.4	7.8	.	.
CC(C)(C)NC(=O)[C@@H]1CN(Cc2cccnc2)CCN1C[C@@H](O)C[C@@H](Cc1ccccc1)C(=O)N[C@H]1c2ccccc2C[C@H]1O	-2.0	11.0	0.5	0.0	5.8	.	.
N#C/C(=C\c1ccc([N+](=O)[O-])o1)C(=O)Nc1ccc(F)cc1	6.8	4.7	12.2*	1.8	13.1	13.5*	14.3
COc1cc2c(cc1NC(=O)Nc1cccc(C)c1)oc1ccccc12	-4.5	3.9	10.9*	2.5	6.0	1.9	1.9
COc1ccc(C(=O)Nc2cccc(-c3cc4ccccc4oc3=O)c2)cc1[N+](=O)[O-]	1.8	-2.2	13.4*	0.1	-0.5	0.0	2.5
CCN1CCC(O)(C(C(=O)O)c2ccccc2)CC1 (stereo not drawn)	.	0.1	-0.2	0.1	4.8	.	.
Cc1cc(C)n2nc(SCC(=O)N3CCc4ccccc43)nc2n1	38.1	4.0	2.9	2.2	15.4	.	.
COc1ccc(CNCc2cc3c(C(C)(C)C)nn(-c4ccccc4)c3[nH]c2=O)cc1	-1.9	2.0	15.0*	1.9	10.4	14.1*	12.1
COc1ccc(CN(C)C(=O)c2cc(S(=O)(=O)Nc3ccccc3F)ccc2C)c(OC)c1	-1.3	1.5	11.8*	-1.0	11.3	0.8	2.5
CCCC[C@@H]1CNC(=O)C(=O)N1CCc1cccc2ccccc12	-4.1	.	.	.	.	.	.
CS(=O)(=O)N(Cc1ccc(Cl)cc1)c1ccc(C(=O)NCCC2=CCCCC2)cc1	2.4	-2.8	12.8*	-2.0	6.5	0.5	8.8
Cc1ccccc1Cn1cccc1/C=C1/C(=N)N2C=CSC2=NC1=O	7.5	-2.2	13.9*	-1.2	0.9	2.5	1.7
O=C(CSc1ccc2nnc(-c3ccccn3)n2n1)Nc1ccc2c(c1)OCCO2	-8.6	-3.3	0.6	-2.5	-1.0	.	.
NC(=O)c1ncn([C@@H]2O[C@H](CNCc3ccc(-c4cc(C(F)(F)F)ccc4Cl)o3)[C@@H](O)[C@H]2O)n1	.	2.6	2.3	-2.0	7.9	.	.
COc1cc(/C=N/NC(=S)NC2CC3CC2C2C=CCC32)ccc1O (stereo not drawn)	9.2	-9.5	9.9*	3.0	-16.2	5.2	8.2
SMILES	AHR activator	HTR2A ag	MC4R ag barr	FXN GAA850 act	MC4R antagonist	MC4R barr conf	MOR DOR agonist
COc1cccc(-c2cnc3c(NC(C)=O)cc(-c4ccsc4)cn23)c1	.	-1.2	37.3*	2.4	24.9	41.6*	3.3
CC1=CC(C)(C)n2c(O)c(N=NC(N)=S)c3cc(C)cc1c32	5.3	-2.8	15.5*	-0.8	-1.7	13.7*	4.7
CCN1CCN(C(=O)/C(C#N)=C/c2ccc(OC(F)F)cc2)CC1	-0.3	6.5	2.6	2.7	-6.0	.	.
O=C(CSc1nncn1-c1ccccc1)c1c[nH]c2ccccc12	34.5	0.9	-1.6	1.8	-5.1	.	.
COC(=O)C1=CN(c2ccc(OC)cc2OC)C(N)=C(C#N)C1c1cccc([N+](=O)[O-])c1 (stereo not drawn)	.	-2.1	.	.	.	.	.
Cc1cc(C)cc(OCC(=O)Nc2nc(-c3ccccn3)cs2)c1	.	1.2	12.2*	0.9	-8.6	2.9	3.4
O=C(O)/C=C\C(=O)Nc1ccccc1C#Cc1ccccc1	22.2	2.8	-2.5	2.4	7.2	.	.
Cc1ccc2cc(CN(CCO)Cc3nnnn3Cc3ccc(F)cc3)c(=O)[nH]c2c1	2.5	-1.1	-1.1	-1.5	-2.0	.	.
CCOc1ccc(/C=N/NC(=O)c2cc3c(OC)cccc3[nH]2)cc1	32.7	-8.4	11.1*	0.8	-8.5	3.4	18.4*
CC(C)c1cc(C(C)C)c(S(=O)(=O)N2c3ccccc3[C@@]3(Br)C[C@H]4C(=O)N[C@@H](Cc5ccccc5)C(=O)N4[C@@H]23)c(C(C)C)c1	-0.9	.	.	.	.	.	.
COc1ccc(NS(=O)(=O)c2cccc(C(=O)O)c2)cc1S(=O)(=O)N1CCOCC1	-0.6	0.6	-3.0	1.1	-3.8	.	.
Cc1nn(C)c(C)c1S(=O)(=O)N(CC(=O)Nc1ccccn1)c1ccc(C(C)C)cc1	4.4	-5.4	1.5	-1.3	15.0	.	.
Cc1ccccc1C(=O)N[C@H](C(=O)Nc1ccc(Cl)c(Cl)c1)C(C)C	4.6	0.9	17.1*	0.0	7.3	-0.6	3.6
C=CC[C@@H](CC(=O)N[C@@H](CO)Cc1ccccc1)C(=O)N[C@@H](COC(=O)[C@@H](CC=C)CC(=O)OC(C)(C)C)Cc1c[nH]c2ccccc12	-1.1	3.2	14.9*	-9.9	9.5	3.1	5.4
CCOC(=O)c1c(-c2ccc(C)o2)csc1NC(=O)COC(=O)c1ccc(NC(N)=O)cc1	8.7	-0.7	23.7*	2.0	25.7	6.1	3.1
O=C(CNC(=O)C1(c2ccccc2)CC1)Nc1ccc(F)c(F)c1	14.1	-2.9	-1.6	-1.5	12.6	.	.
O=C(c1ccoc1)N1CCCC(N2CCN(c3cccc(Cl)c3)CC2)C1 (stereo not drawn)	.	-5.3	1.9	-0.7	8.3	.	.
COC(=O)N/N=C\c1ccc(OC/C=C/c2ccccc2)cc1	.	-1.1	-0.9	2.1	9.1	.	.
COc1ccc(-c2cc(NC(C)=O)c3ncc(-c4cccc(C(C)=O)c4)n3c2)cc1OC	.	-6.6	25.5*	2.1	13.4	27.2*	2.0
Cc1cccc(Nc2ncnc3onc(-c4cccc(Cl)c4)c23)c1	14.7	3.4	11.2*	2.3	6.0	-0.3	5.6
Cc1cccc(NC(=O)Nc2ccc(C)cc2Br)c1	-0.9	-0.9	11.8*	2.5	5.7	3.0	9.1
O=C(COC(=O)c1cc2ccccc2cc1O)Nc1ccccc1F	19.6	3.6	12.9*	1.2	1.3	1.7	3.4
